Results taken from ChEMBL document CHEMBL1127302 (J Med Chem, 1994).

Assays:
[1] = molecular target: Neuronal acetylcholine receptor (Rattus norvegicus) (UniProt P04757+P09483+P12389+P12390+P12392+P43144+Q9JLB5+P12391+P43143+P20420+Q05941); experiment: In vitro neuronal nAChRs evoked [3H]dopamine release was determined in rat striatal slices at concentration of 10e-6 M; assay type: functional
[2] = molecular target: Neuronal acetylcholine receptor; experiment: In vitro binding affinity to neuronal nAChRs was determined by measuring the displacement of [3H]cytisine in rat brain; assay type: tissue-based
Outline: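 Whole rat brain membrane preparation; displacement of [3H]cytisine from neuronal nAChRs. Binding normalised to equilibrium dissociation constants (Ki). Values are means ± SEM.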

c1cncc([C@@H]2CCCN2)c1
Dopamine release [1]: 155%

Cc1cc([C@@H]2CCCN2)on1
Dopamine release [1]: 111% | Ki [2]: 7.4 nM

CCCCc1cc([C@H]2CCCN2C)on1
Dopamine release [1]: 38% | Ki [2]: 24.2 nM

CN1CCC[C@@H]1c1cc(CO)no1
Dopamine release [1]: 41% | Ki [2]: 126 nM

Cc1cc([C@H]2CCCN2C)no1
Ki [2]: 1330 nM

c1cncc([C@H]2CCCN2)c1
Dopamine release [1]: 93%

COCc1cc([C@H]2CCCN2C)on1
Dopamine release [1]: 51% | Ki [2]: 21.9 nM

CCCc1cc([C@H]2CCCN2)on1
Ki [2]: > 10000 nM

Cc1cc([C@@H]2CCCN2C)sn1
Dopamine release [1]: 22%

CCc1cc([C@@H]2CCCN2C)on1
Dopamine release [1]: 46%

Cc1cc([C@@H]2CCCN2C)on1
Dopamine release [1]: 85%

CCc1cc([C@H]2CCCN2C)on1
Dopamine release [1]: 78% | Ki [2]: 7.6 nM

CN1CCC[C@@H]1c1cc(Cc2ccccc2)no1
Dopamine release [1]: 30% | Ki [2]: 7.4 nM

CCN1CCC[C@@H]1c1cc(C)no1
Dopamine release [1]: 64% | Ki [2]: 34.3 nM

CN1CCC[C@@H]1c1cccnc1
Dopamine release [1]: 114%

CN1CCC[C@@H]1c1cc(-c2ccccc2)no1
Ki [2]: 788 nM

Cc1cc([C@@H]2CCCN2)sn1
Dopamine release [1]: 56% | Ki [2]: 228 nM

CCOC(=O)c1cc([C@H]2CCCN2C)on1
Ki [2]: 890 nM

CN1CCC[C@H]1c1cccnc1
Dopamine release [1]: 126%

CCc1cc([C@@H]2CCCN2)on1
Dopamine release [1]: 79% | Ki [2]: 11.7 nM

Cc1cc([C@H]2CCCN2C)on1
Dopamine release [1]: 95%

CN1CCC[C@@H]1c1cc(C(F)(F)F)no1
Dopamine release [1]: 92% | Ki [2]: 6.1 nM

Cc1cc([C@H]2CCCN2C)sn1
Dopamine release [1]: 41%

c1ccc(-c2cc([C@H]3CCCN3)on2)cc1
Ki [2]: > 10000 nM

CCCCc1cc([C@H]2CCCN2)on1
Ki [2]: 5000 nM

CCCc1cc([C@H]2CCCN2C)on1
Dopamine release [1]: 45% | Ki [2]: 14 nM

Cc1cc([C@H]2CCCN2)sn1
Dopamine release [1]: 61% | Ki [2]: 51 nM

CCc1cc([C@H]2CCCN2)on1
Dopamine release [1]: 30% | Ki [2]: 552 nM

Cc1cc([C@H]2CCCN2)on1
Dopamine release [1]: 43% | Ki [2]: 333 nM
